ChEMBL document CHEMBL4513216, “Probing the Open Global Health Chemical Diversity Library for Multistage-Active Starting Points for Next-Generation Antimalarials” (ACS Infect Dis, 2020)

Assay: Toxicity liver stage against HepG2, at 10uM
Type: cell-based
Set-up: test concentration 10 uM, cell line HepG2-A16-CD81EGFP
Details: human, HepG2-A16-CD81EGFP cells; read-out: INHIBITION
Procedure, shortened: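 Uninfected HepG2-A16-CD81EGFP cells, 3 × 10^3 per well, 1536-well, plated on prespotted compound at 10 μM final, parasite-free screening media added to match infected plates; puromycin 10 μM positive, DMSO 0.5% negative; run in parallel with 48 h PbLuc assay at 37 °C, 5% CO2; viability by CellTiter-Glo luminescence, normalized to controls.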

Compound	cytotoxicity at 10 µM
O=C(CN1CCOCC1)Nc1ncc(Br)cc1Br	10.2%
C1CN(CCN2CCOCC2)CCN1	-11.5%
CC(C)(C)CNC[C@H]1Cn2c(-c3ccccc3)cnc2CO1	-9.14%
O=C(O)CCn1ccc(=O)c2ccccc21	0.148%
O=C(Nc1cc(C(F)(F)F)ccc1Cl)c1ccc(N2CCCC2)nn1	-4.43%
O=S(=O)(c1cccs1)N1CCC(c2nc(-c3cccs3)no2)CC1	6.14%
CC(C)(C)NC(=O)NCc1cnn2ccccc12	-11.9%
CC(=O)N1CCC(c2nn(C)c(=O)n2-c2ccccc2)CC1	-2.05%
Cc1csc(C(=O)NCCn2nc(-n3cncn3)ccc2=O)c1	2.06%
Cc1cccc(CN2CC3(CCN(C(=O)C4CC4)CC3)OCC2=O)n1	-4.67%
O=C(CCn1ccc2cc(Br)ccc21)/N=c1\[nH]nc(C2CCCO2)s1 (centres undefined)	-2.31%
CN(C)c1ccc(-c2cc(=O)n3c(n2)CCCCC3)cc1	-13.1%
c1coc(CN2Cc3nccn3CC(Cn3cncn3)C2)c1 (centres undefined)	-7.18%
Cc1cccc(N2CC(c3nnc(N)s3)CC2=O)c1 (centres undefined)	3.79%
CCN1CCCC(O)(CN(C)Cc2ccc(C)o2)C1 (centres undefined)	-3.65%
CCn1nccc1CN(C)C(=O)Cn1cc2c(n1)c(C)nn2CC	15.4%
COCc1nc(N(C)C)ncc1C(=O)Nc1cc(C)cc(C)c1	6.89%
Cc1nn(C)c2c(NCc3cccnc3)nc(C3CC3)nc12	-9.84%
CC(=O)N[C@H]1CCO[C@@H](c2cccc(NC(=O)c3ccc(=O)[nH]n3)c2)C1	4.46%
CCC(=O)N1CCCC1(C)c1nc(C)no1 (centres undefined)	1.34%
c1ccc2ncc(CC3CCNC3)cc2c1 (centres undefined)	-1.67%

Compound	cytotoxicity at 10 µM
CN(C)C(=O)CN1CCCC(c2cncc(-c3cccc(Cl)c3)n2)C1 (centres undefined)	24%
Cc1ccc(CN2CCCC2(C(N)=O)c2cnccn2)c(C)c1 (centres undefined)	4.11%
Cc1nc(C2CCCN(C(=O)c3ccncc3)C2)c2sccn12 (centres undefined)	-10.4%
Cn1nc(C2CN(S(C)(=O)=O)C2)c2nccnc21	-13.2%
CO[C@H]1CN(Cc2ccc(F)c(F)c2)C[C@@]12CCCO2	-5.52%
CCc1noc(C)c1C(=O)N1CCC(c2[nH]ncc2S(C)(=O)=O)C1 (centres undefined)	-6.94%
O=C(c1ccc(Cl)cc1)N1CCn2c(nn(-c3ccc(Cl)cc3)c2=O)C1	10.9%
CC(C)NC1CCN(CCc2ccc3c(c2)CCO3)CC1	-21.8%
COc1ccc(Cl)cc1CCNC(=O)N(C)CC1CCOC1 (centres undefined)	7.17%
CCc1nnc(CS(=O)(=O)c2ccc(C)cc2)n1C	7.05%
CNC(=O)c1cccc(CN2CCN(c3ccncc3)CC2)c1	-19.7%
FC(F)(F)c1cc(C2CCCN(Cc3cccnc3)C2)n[nH]1 (centres undefined)	-45.7%
CN1CCN(CCNC(=O)C(OC2CCCC2)c2ccccc2)CC1 (centres undefined)	-9.43%
COC(=O)c1ccc(OCC(=O)N(C)Cc2ccsc2)c(OC)c1	5.98%
Cc1ccc(C(=O)N2CCSCC2)cc1NC(=O)NCC1CCC1	3.07%
COC(=O)CNC(=O)C(C)Oc1ccccc1C(F)(F)F (centres undefined)	6.08%
O=C(CC1CN(Cc2ccccc2)CCO1)NC1CCSCC1 (centres undefined)	-15.1%
CCNC(=O)N1CCC(NC(=O)NCCCc2cccc(F)c2)C1 (centres undefined)	-47.5%
CCCNC(=O)CNc1ccccc1OCCC(=O)OC	8.95%
O=C(NCC1(O)CCOC1)NCC1(c2ccccc2Cl)CCC1 (centres undefined)	-50.8%
COc1ccnc(N2CCN(C(=O)CCc3cnn(C)c3)CC2)n1	8.72%

Compound	cytotoxicity at 10 µM
Cn1ncnc1NS(=O)(=O)c1ccccc1	8.26%
O=C(CCc1cccc(Cl)c1)NS(=O)(=O)Cc1ccon1	8.76%
c1ccc(-c2noc(CN3CCC(c4ccn[nH]4)CC3)n2)cc1	-1.19%
Cc1ccccc1C(=O)Nc1cnn(CC(=O)NC2CCCC2)c1	-18.4%
COC(=O)C(C)(C)NC(=O)C1CC(=O)N(C)C1 (centres undefined)	-8.92%
Cc1nc(C)c(C(=O)N2CCC(Nc3cccnc3)CC2)s1	-6.75%
O=C(CCc1cscn1)NS(=O)(=O)c1ccc2ccccc2c1	-13.1%
O=c1c(-c2ccnc(N3CCCC[C@@H]3CO)n2)cnc2sccn12	-10.3%
CCn1ncnc1CN1CCC(CNC(=O)c2ccccc2C#N)C1 (centres undefined)	13.2%
COc1ccc(F)cc1-n1cnc(CCNC(C)=O)c1	13.7%
O=S(=O)(NCc1ccccc1)Nc1ccc(-n2cncn2)cc1	4.44%
COc1cccc(N2CCN(Cc3cccc(CCN)c3)CC2=O)c1	-1.42%
CN1CCC(NCC2(O)CCCN(Cc3ccccc3F)C2=O)CC1 (centres undefined)	-12.2%
CCCc1ccc(CN2CCC3(CC2)CNC(=O)C3)o1	-3.71%
OCCN(Cc1ccccc1)Cc1nc(-c2ccc3c(c2)OCO3)no1	4.74%
CCc1cc(N2CCC(N3CCSCC3)CC2)n2nccc2n1	0.998%
CC[C@H]1COCCN1C(=O)CCCn1nnc(-c2ccc(F)cc2)n1	13.4%
CN(Cc1cccc(-n2cccn2)c1)Cc1c[nH]cn1	5.67%
O=C(O)c1ccccc1C1CCN(C2CCN(c3ccccc3)CC2)C1 (centres undefined)	-14.5%
CCC(CO)N(Cc1cccnc1)C(=O)c1ccc(C)[nH]c1=O (centres undefined)	-3.95%
CC(C)N1CCC2(CC1)CC(=O)N(Cc1cc(F)cc(F)c1)C2	9.03%

Compound	cytotoxicity at 10 µM
CC(=O)N1CCC(N2CCOC(CC3CCCCC3)C2)CC1 (centres undefined)	6.46%
CN(C)C(=O)Cc1ccc(-c2cccc3c2CCNC3)cc1	2.28%
COc1ccc(C(=O)N2C[C@@H](O)[C@H](NCc3cnc(C)cn3)C2)cc1	3.34%
Cc1ncccc1OC1(C(=O)NCCNc2ccccc2)CCNCC1	-12.4%
CCOCCn1c(=O)[nH]c2cc(C(=O)N(C)Cc3nc(C)cs3)ccc21	-10.6%
CC(C)(C)C(Cn1cccn1)NC(=O)c1ccco1 (centres undefined)	-5.5%
CCC(CCN)n1ccc(C(F)(F)F)n1 (centres undefined)	-11.2%
CCOc1ccc(Cl)c(C(=O)NCCS(N)(=O)=O)n1	-8.72%
Cc1cnn(CC2CN(Cc3nc(C)c4ccccc4n3)CCO2)c1 (centres undefined)	-35.6%
CCc1nncn1CCNC(=O)N1CCN(Cc2ccccc2)CC1	3.84%
Cc1ocnc1C(=O)N1CCCN(Cc2cscn2)CC1	-7.22%
COCCOc1ccccc1C(=O)N(C)Cc1ncc(C)c(OC)c1C	-1.61%
CC(C)c1n[nH]c(C2CN(Cc3nnc(C4CC4)n3C)CCO2)n1 (centres undefined)	-10.3%
Cc1cccc(-n2c(C)cc(C(=O)N3CCn4c(C)nnc4C3)c2C)c1	-4.86%
CC(C(=O)N1CCCN(c2ncccc2C#N)CC1)n1cccn1 (centres undefined)	-4.3%
CCNc1cc2c(nn1)CCN(C(=O)c1cc3nc(C)ccc3o1)C2	-3.85%
NC(=O)c1csc(C(=O)N2CCCC(n3ccnc3)C2)c1 (centres undefined)	-2.07%
COc1c(CNCc2cccc(CN(C)C)c2)c(C)nn1C	-9.95%
c1cncc(COCc2nnc3n2CCN(Cc2ccoc2)C3)c1	-11.2%
Cc1ccsc1CN1CCc2nc3ccsc3c(=O)n2CC1	8.52%
CN1C[C@@H]2CC[C@H]1CN(C(=O)COCc1nc3ccc(F)cc3[nH]1)C2	-1.88%
